Laboratory results taken from ChEMBL document CHEMBL4725285, “Amides as bioisosteres of triazole-based geranylgeranyl diphosphate synthase inhibitors” (Bioorg Med Chem, 2020).
The source made the active and inactive calls. The calls are words filed in the database; no cut-off is given here.

Columns and labels:
[1] = target: T1, Geranylgeranyl pyrophosphate synthase (Homo sapiens) (UniProt O95749); experiment: Inhibition of GGDPS in human RPMI-8226 cells assessed as lowest effective concentration required to show unmodified Rap1a band after 48 hrs by immunoblot analysis; type: cell-based
T1 sequence (whole entry): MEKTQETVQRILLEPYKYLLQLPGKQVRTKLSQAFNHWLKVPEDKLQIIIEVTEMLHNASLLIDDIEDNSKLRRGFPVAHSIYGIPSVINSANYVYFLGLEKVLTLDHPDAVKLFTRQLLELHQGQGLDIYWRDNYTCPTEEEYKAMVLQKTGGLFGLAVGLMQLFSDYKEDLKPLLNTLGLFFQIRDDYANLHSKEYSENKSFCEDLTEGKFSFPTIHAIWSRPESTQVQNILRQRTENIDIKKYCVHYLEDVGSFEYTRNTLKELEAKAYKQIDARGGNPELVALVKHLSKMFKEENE
Method in brief: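 RPMI-8226 myeloma cells exposed to drugs for 48 hrs, with lovastatin as positive control. Lysate protein quantified by BCA. Equal amounts run on SDS-PAGE, blotted to PVDF, and probed for H-Ras, Rap1a (antibody recognises only unmodified protein) and β-tubulin as loading control. Detection by HRP secondary antibodies and ECL.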

[2] = target: T1, Geranylgeranyl pyrophosphate synthase (Homo sapiens); experiment: Inhibition of GGDPS in human RPMI-8226 cells assessed as lowest effective concentration required for increase in intracellular lambda chain level after 48 hrs by ELISA; type: cell-based
Rattus norvegicus [3] = species: Rattus norvegicus; experiment: Inhibition of recombinant rat FTase expressed in Escherichia coli using dansyl-GCVLS peptide and farnesyl pyrophosphate as substrate at 100 uM after 1 hr by fluorescence microplate reader analysis relative to control
Method in brief: (§1)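 Recombinant FTase and GGTase I assayed with dansyl-GCVLS and dansyl-GCVLL peptides by a modified Temple et al. method. Fluorescence change followed over time on a microplate reader. Duplicates at multiple concentrations, up to 100 μM, in three independent experiments. IC50 taken from concentration-response curves.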

[4] = target: T2, Geranylgeranyl pyrophosphate synthase (Homo sapiens, UniProt O95749); experiment: Inhibition of recombinant GGDPS (unknown origin) using [14C] IPP and FPP as substrate preincubated for 10 mins followed by substrate addition and measured after 30 min by liquid scintillation counting method
T2 sequence (O95749 whole entry): T1 sequence (whole entry)
Method in brief: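 Recombinant GGDPS used, run by a previously described method. Each compound tested in duplicate at multiple concentrations across three independent experiments. IC50 derived from concentration-response curves.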

[5] = target: T3, Farnesyl pyrophosphate synthase (Homo sapiens, UniProt P14324); experiment: Inhibition of recombinant FDPS (unknown origin) using [14C] IPP and GPP as substrate preincubated for 10 mins followed by substrate addition and measured after 30 min by liquid scintillation counting method
T3 sequence (P14324 whole entry): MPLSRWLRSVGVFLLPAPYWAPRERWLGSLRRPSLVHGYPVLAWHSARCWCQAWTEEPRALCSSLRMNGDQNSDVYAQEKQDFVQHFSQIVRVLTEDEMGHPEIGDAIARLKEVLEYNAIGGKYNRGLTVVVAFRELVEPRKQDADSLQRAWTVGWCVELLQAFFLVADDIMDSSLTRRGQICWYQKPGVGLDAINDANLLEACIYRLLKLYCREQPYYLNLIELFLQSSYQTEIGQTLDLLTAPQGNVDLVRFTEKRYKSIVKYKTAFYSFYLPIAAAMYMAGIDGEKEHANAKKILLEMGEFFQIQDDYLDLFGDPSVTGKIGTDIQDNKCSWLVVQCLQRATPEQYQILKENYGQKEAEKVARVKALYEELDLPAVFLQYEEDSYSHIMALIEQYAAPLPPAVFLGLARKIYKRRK

Homo sapiens = species: Homo sapiens; experiment: Selectivity ratio of IC50 for FDPS (unknown origin) to IC50 for GGDPS (unknown origin)
Rattus norvegicus [6] = species: Rattus norvegicus; experiment: Inhibition of recombinant rat GGtase-1 expressed in Escherichia coli using dansyl-GCVLS and geranylgeranyl pyrophosphate as substrate after 2 hrs by fluorescence microplate reader analysis; method in brief: as §1
Rattus norvegicus [7] = species: Rattus norvegicus; experiment: Inhibition of recombinant rat GGtase-1 expressed in Escherichia coli using dansyl-GCVLS and geranylgeranyl pyrophosphate as substrate at 100 uM after 2 hrs by fluorescence microplate reader analysis relative to control; method in brief: as §1

Structure (SMILES)	LED [1]	LED [2]	inhibition (Rattus norvegicus [3])	IC50 [4]	IC50 [5]	Ratio IC50 (Homo sapiens)	inhibition (Rattus norvegicus [6])	inhibition (Rattus norvegicus [7])
CC(C)=CCC/C(C)=C\C(=O)NCCC(P(=O)(O)O)P(=O)(O)O	50 µM	50 µM	< 30%					
CC(C)=CCC/C(C)=C/C(=O)NCCC(P(=O)(O)O)P(=O)(O)O (mixture of isomers)	10 µM	10 µM						
CC(C)=CCCC(=O)NCCC(P(=O)(O)O)P(=O)(O)O	50 µM	50 µM		14.4 µM	44.4 µM	3.1		
CC(C)=CCC/C(C)=C/C(=O)NCCC(P(=O)(O)O)P(=O)(O)O	5 µM	5 µM					inactive	
CC(C)=CCC/C(C)=C\CCC(=O)NCCC(P(=O)(O)O)P(=O)(O)O	0.5 µM	0.5 µM	inactive	1.1 µM	31.7 µM	28.8		inactive
CC(C)=CCC/C(C)=C\CC(=O)NCCC(P(=O)(O)O)P(=O)(O)O	5 µM	5 µM	inactive	3.7 µM	7.8 µM	2.1		inactive
CC(C)=CCC[C@H](C)CC(=O)NCCC(P(=O)(O)O)P(=O)(O)O	50 µM	50 µM	inactive	5.4 µM	27.8 µM	5.1		inactive
CC(C)=CCC[C@@H](C)CC(=O)NCCC(P(=O)(O)O)P(=O)(O)O	5 µM	5 µM	inactive	3.4 µM	48.5 µM	14.3		inactive
CC(C)=CCC/C(C)=C\CCn1cc(CC(P(=O)(O)O)P(=O)(O)O)nn1	0.03 µM	0.03 µM			33.3 µM	445		
CC(C)=CCC/C(C)=C/CCC(=O)NCCC(P(=O)(O)O)P(=O)(O)O	1 µM	1 µM	inactive	0.8 µM	14.3 µM	17.9		inactive
